Measurements: ChEMBL document CHEMBL5303300, “EUbOPEN Chemogenomics Library - Multiplex” (2023)
Where “and” joins values, the source holds several entries; their conditions need not be identical. Identical values can stand only once.

Test system: Fibroblast
Assay: Multiplex assay against human fibroblast
Assay type: toxicity, cell-based
Settings: number of replicates 2
Method in brief: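 Cells stained live at seeding with Hoechst33342, BioTracker Green Microtubule Cytoskeleton Dye, MitoTracker Red and Annexin V Alexa Fluor 680 were imaged on a CQ1 microscope at 37°C and 5% CO2 after compound addition. Their classification by CellPathfinder machine-learning gating ran from Hoechst high-intensity objects versus normal cells, to healthy, pyknosed or fragmented nuclei among normal cells, to mitotic or apoptotic among pyknosed cells. Tubulin, mitochondrial-mass and membrane-permeability phenotypes are per cents of healthy-nucleus cells.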

[1] = 12 h, 10 µM, compound concentration 10 uM
[2] = 24 h, 10 µM, compound concentration 10 uM
[3] = 48 h, 10 µM, compound concentration 10 uM
[4] = 12 h, 1 µM, compound concentration 1 uM
[5] = 24 h, 1 µM, compound concentration 1 uM
[6] = 48 h, 1 µM, compound concentration 1 uM

Compound: CCOC(=O)Nc1cc(-c2ccc(C)c(NS(C)(=O)=O)c2)nn2c(C)nnc12
- Population Apoptotic (%) [1]: 56% and 50% and 58% and 35%
- Population Fragmented Nuclei (%) [1]: 24% [middle of 4 runs]
- Population Healthy Nuclei (%) [1]: 74% and 67% and 65% and 60%
- Population Hoechst High Intensity Objects (%) [1]: 0%
- Population Mitochondria Different-Phenotype (%) [1]: 4% and 3% and 1%
- Population Mitotic Cells (%) [1]: 43% and 50% and 41% and 64%
- Population Normal (%) [1]: 99% and 100%
- Population Pyknosed Nuclei (%) [1]: 13% and 8%
- Population Tubulin-Different-Phenotype (%) [1]: 52% and 63% and 54% and 62%
- Total Cell Count [1]: 238 and 256 and 323 and 254
- Population Apoptotic (%) [2]: 52% and 69% and 65% and 42%
- Population Fragmented Nuclei (%) [2]: 33% and 20% and 21% and 34%
- Population Healthy Nuclei (%) [2]: 58% and 68% and 66% and 56%
- Population Hoechst High Intensity Objects (%) [2]: 0%
- Population Membrane Permeable-Phenotype (%) [2]: 11% and 5% and 12%
- Population Mitochondria Different-Phenotype (%) [2]: 7% and 4% and 2%
- Population Mitotic Cells (%) [2]: 47% and 30% and 34% and 57%
- Population Normal (%) [2]: 100%
- Population Pyknosed Nuclei (%) [2]: 7% and 11% and 8%
- Population Tubulin-Different-Phenotype (%) [2]: 57% and 33% and 29% and 43%
- Total Cell Count [2]: 314 and 289 and 319 and 299
- Population Apoptotic (%) [3]: 80% and 97% and 72%
- Population Fragmented Nuclei (%) [3]: 16% and 27% and 31%
- Population Healthy Nuclei (%) [3]: 71% and 60% and 67% and 52%
- Population Hoechst High Intensity Objects (%) [3]: 0%
- Population Membrane Permeable-Phenotype (%) [3]: 10% [middle of 4 runs]
- Population Mitochondria Different-Phenotype (%) [3]: 1% and 9% and 3% and 8%
- Population Normal (%) [3]: 100%
- Population Pyknosed Nuclei (%) [3]: 12% and 16%
- Population Tubulin-Different-Phenotype (%) [3]: 24% and 48% and 26% and 34%
- Total Cell Count [3]: 248 and 265 and 292 and 250

Compound: O=C1NC(=O)C(c2ccccc2[N+](=O)[O-])=C1Nc1ccc(O)c(Cl)c1
- Population Fragmented Nuclei (%) [4]: 10% and 18%
- Population Healthy Nuclei (%) [4]: 77% and 65%
- Population Hoechst High Intensity Objects (%) [4]: 0%
- Population Membrane Permeable-Phenotype (%) [4]: 3% and 7%
- Population Mitochondria Different-Phenotype (%) [4]: 1% and 0%
- Population Mitotic Cells (%) [4]: 87% and 53%
- Population Normal (%) [4]: 100% and 99%
- Population Pyknosed Nuclei (%) [4]: 11% and 16%
- Population Tubulin-Different-Phenotype (%) [4]: 4% and 9%
- Population Apoptotic (%) [1]: 46% and 47%
- Population Fragmented Nuclei (%) [1]: 8% and 12%
- Population Healthy Nuclei (%) [1]: 82% and 80%
- Population Hoechst High Intensity Objects (%) [1]: 0%
- Population Membrane Permeable-Phenotype (%) [1]: 1% and 2%
- Population Mitochondria Different-Phenotype (%) [1]: 0% and 1%
- Population Mitotic Cells (%) [1]: 53% and 52%
- Population Normal (%) [1]: 100%
- Population Pyknosed Nuclei (%) [1]: 9% and 7%
- Population Tubulin-Different-Phenotype (%) [1]: 6% and 5%
- Population Apoptotic (%) [5]: 45% and 57%
- Population Fragmented Nuclei (%) [5]: 10% and 17%
- Population Healthy Nuclei (%) [5]: 84% and 74%
- Population Hoechst High Intensity Objects (%) [5]: 0%
- Population Membrane Permeable-Phenotype (%) [5]: 2% and 4%
- Population Mitochondria Different-Phenotype (%) [5]: 0% and 1%
- Population Mitotic Cells (%) [5]: 54% and 42%
- Population Normal (%) [5]: 100%
- Population Pyknosed Nuclei (%) [5]: 5% and 8%
- Population Tubulin-Different-Phenotype (%) [5]: 5% and 7%
- Population Apoptotic (%) [2]: 40% and 37%
- Population Fragmented Nuclei (%) [2]: 12% and 11%
- Population Healthy Nuclei (%) [2]: 81% and 84%
- Population Hoechst High Intensity Objects (%) [2]: 0%
- Population Membrane Permeable-Phenotype (%) [2]: 2% and 3%
- Population Mitochondria Different-Phenotype (%) [2]: 0% and 1%
- Population Mitotic Cells (%) [2]: 60% and 62%
- Population Normal (%) [2]: 100%
- Population Pyknosed Nuclei (%) [2]: 6% and 3%
- Population Tubulin-Different-Phenotype (%) [2]: 7% and 2%
- Population Apoptotic (%) [6]: 35% and 46%
- Population Fragmented Nuclei (%) [6]: 12% and 19%
- Population Healthy Nuclei (%) [6]: 81% and 73%
- Population Hoechst High Intensity Objects (%) [6]: 0%
- Population Membrane Permeable-Phenotype (%) [6]: 1% and 2%
- Population Mitochondria Different-Phenotype (%) [6]: 0%
- Population Mitotic Cells (%) [6]: 64% and 53%
- Population Normal (%) [6]: 100%
- Population Pyknosed Nuclei (%) [6]: 6%
- Population Tubulin-Different-Phenotype (%) [6]: 3% and 2%
- Population Apoptotic (%) [3]: 33% and 75%
- Population Fragmented Nuclei (%) [3]: 6% and 11%
- Population Healthy Nuclei (%) [3]: 91% and 84%
- Population Hoechst High Intensity Objects (%) [3]: 0%
- Population Membrane Permeable-Phenotype (%) [3]: 3% and 0%
- Population Mitochondria Different-Phenotype (%) [3]: 0%
- Population Mitotic Cells (%) [3]: 66% and 25%
- Population Normal (%) [3]: 100%
- Population Pyknosed Nuclei (%) [3]: 1% and 3%
- Population Tubulin-Different-Phenotype (%) [3]: 7% and 1%
